# Screening data (PubChem)
# A selection: hits, their analogues and other compounds. The true share with any hit is near 3%.
# 5HT1E ag: 5-HT1E (human) receptor agonism | actives 0.69% (n = 65,000) | P28566 | CHO 5-HT1E Ga15 NFAT-bla reporter, FRET; 0% DMSO wells, 100% control agonist wells | AID 574 | activation, % at 6 µM;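 active = activation above a set limit, the screen-wide mean activation plus 3 SD, cut at about 8.5% in these data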;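 also: 100% = positive control agonist at 1 µM giving full maximal response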
# S1P1 ag pot: S1P1 (human) agonism or agonism potentiation. S1P1 CRE-bla cells, forskolin, beta-lactamase FRET, potentiator mode; S1P1 agonist co-added at EC20, 2 nM; 100% = saturating reference agonist, 0% = basal. P21453. activation, % at 9.5 µM. actives 0.57% (n = 56,000);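 active = activation above a cutoff set at the mean activation of all tested compounds plus 3 SD, cut at about 54% in these data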;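 also: forskolin at 4 µM as EC80 and the EC20 agonist is SEW2871; 100% = SEW2871 at its EC100 plus forskolin at EC80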
# HTR1E antagonist: blocks the human 5-HT1E serotonin receptor; inhibition, % at 6 µM; CHO 5-HT1E Ga15 NFAT-bla reporter, FRET, antagonist; AID 571; actives 0.99% (n = 65,000); P28566;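 active = inhibition above a set limit, the mean inhibition across every tested compound plus 3 SD, cut at about 29% in these data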;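 also: signal is the 460 over 535 nm emission ratio of beta-lactamase substrate; 0% = agonist plus DMSO wells and 100% = wells without agonist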
# 5-HT1A blocker: blocks the human serotonin 5-HT1a receptor | P08908 | CHO 5-HT1a Ga15 NFAT-bla reporter, antagonist mode | inhibition, % at 10 µM | actives 0.68% (n = 62,000) | AID 612;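 active = inhibition above the mean of all tested compounds plus 3 SD, cut at about 43% in these data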;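 also: receptor stimulated by 5-CT agonist at 100 nM near EC80; beta-lactamase reporter measured by ratiometric fluorescence of a cleavable substrate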
# S1P3 agonist: activates the human S1P3 receptor; S1P3 NFAT-BLA reporter cells, agonism, FRET ratio; relative to 1 µM S1P, basal subtracted; Q99500; activation, % at 4.5 µM; AID 373; actives 0.1% (n = 60,000);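 active = activation above the screen-wide mean plus 3 SD, cut at about 4.5% in these data, passing the limit was not always enough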
# Target sequence (Q99500 whole entry, looked up): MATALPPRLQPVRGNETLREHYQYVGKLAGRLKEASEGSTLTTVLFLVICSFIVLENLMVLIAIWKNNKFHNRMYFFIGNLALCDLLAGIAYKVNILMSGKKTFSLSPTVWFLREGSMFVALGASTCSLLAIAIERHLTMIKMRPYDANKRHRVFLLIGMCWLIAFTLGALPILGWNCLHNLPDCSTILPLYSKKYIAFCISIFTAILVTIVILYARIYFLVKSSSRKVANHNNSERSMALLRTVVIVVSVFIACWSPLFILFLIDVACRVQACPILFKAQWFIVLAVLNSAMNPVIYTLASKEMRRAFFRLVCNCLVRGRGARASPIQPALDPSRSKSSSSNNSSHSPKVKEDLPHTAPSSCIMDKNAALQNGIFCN
#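 Benchmarks: high control 1 µM S1P / System: stable CHO line with human S1P3, Gα16, NFAT-BLA reporter / Dosing: single compound concentration, 4.5 µM final / Timing: 4 h compound at 37 °C, 2 h substrate at RT / Measured by: FRET β-lactamase substrate fluorescence, excitation 405 nm, 460/535 nm emission ratio, background-subtracted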
# 5HT1a ag: 5-HT1a (human) receptor agonism. actives 0.56% (n = 65,000). CHO 5-HT1a Ga15 NFAT-bla reporter, FRET ratio; 0% basal, 100% maximal reference agonist. activation, % at 10 µM;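 active = activation above the screen-wide mean activation plus 3 SD, cut at about 19% in these data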;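 also: 0% = DMSO wells and 100% = 5-CT at EC100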
# An asterisk follows results filed as active; . = no result given.
SMILES,5HT1E ag,S1P1 ag pot,HTR1E antagonist,5-HT1A blocker,S1P3 agonist,5HT1a ag
O=C(Cc1ccc(Br)cc1)N1CCCCCC1,-1.4,5.4,-9.1,10.2,-0.2,-0.8
CCOc1ccc(-c2[nH]ncc2Oc2ccccc2OC)c(O)c1,0.9,-3.5,-2.7,-2.7,0.5,-3.8
COc1cc2c(cc1OC)C1Cc3ccc(OC)c(OC)c3CN1CC2 (configuration not stated),8.1,1.8,2.2,51.0*,-1.2,-1.0
CC1=C(C)CS(=O)N(S(=O)(=O)c2ccc(Cl)cc2)C1 (configuration not stated),0.2,18.9,-0.6,47.3*,-1.2,-4.4
O=C(NCc1ccco1)C(C(=O)c1ccc(F)cc1)n1ccccc1=O (configuration not stated),-0.5,15.4,-3.0,12.3,0.5,-2.4
CC1CN(C(=O)CN2C(=O)NC3(CCCCCCC3)C2=O)CC(C)O1 (configuration not stated),19.7*,-9.8,-9.5,-10.9,-0.2,-1.1
O=C(c1ccco1)N1CCN(CC(O)COc2ccc3oc4ccccc4c3c2)CC1 (configuration not stated),0.5,8.0,-14.1,0.1,0.3,29.1*
CCCn1c2c(c(O)c(C(=O)Nc3ccccc3)c1=O)CCCC2,-0.7,-4.5,-6.0,-51.1,-1.0,3.5
CN1CCN(c2nc(-c3cccnc3)nc3ccccc23)CC1,41.9*,-50.9,-3.4,10.2,-0.7,1.3
COc1ccc(CCNC(=O)C2CCN(Cc3nc(-c4cccc(Cl)c4)oc3C)CC2)cc1OC,1.9,19.7,-10.6,1.0,-0.7,1.2
CCc1cc2c(=O)c(-c3nc4ccccc4n3C)c(COCC(=O)O)oc2cc1O,-0.8,-23.5,-3.4,-7.9,-1.6,-4.7
COC(=O)c1cc(NC2c3ccccc3C(=O)N2CCN2CCOCC2)cc(C(=O)OC)c1 (configuration not stated),0.0,-10.6,4.4,5.6,-1.9,-1.6
Oc1c(CN2CCCCC2)cc(COCc2ccccc2)c2cccnc12,1.6,13.3,48.0*,29.6,-0.4,-2.2
COC(=O)CS(=O)(=O)c1nnc([C@H](Cc2ccccc2)NC(=O)OC(C)(C)C)o1,-0.3,55.6*,29.4*,33.4,-1.4,-6.7
COC(=O)c1ccc(OCC2c3cc(OC)c(OC)cc3CCN2C(=O)C2CC2)cc1 (configuration not stated),-0.5,.,34.5*,23.3,.,1.9
CC1CC(N(C(=O)c2ccco2)c2ccccc2)c2ccccc2N1 (configuration not stated),16.2*,6.1,-5.9,9.6,1.1,-0.6
CC1(C)Cc2cccc(OCC(O)CNCc3ccccn3)c2O1 (configuration not stated),0.0,14.3,10.3,20.6,-1.5,-0.8
COc1ccccc1N1CCN(CC(=O)Nc2cc(F)ccc2C)CC1,-0.7,.,-9.5,43.3*,.,0.1
Cc1cccc(-c2nc(C#N)c(NC3CCCCC3)o2)c1,-0.4,68.5*,55.0*,.,-3.6,-1.1
CCc1c(C)sc(NC(=O)c2cc(-c3ccco3)on2)c1C#N,-0.2,92.5*,1.2,3.0,-1.1,-2.0
CC1(C)SCC2C(=O)N3C(CSC3(C)C)C(=O)N21 (configuration not stated),0.4,-23.4,-2.9,-5.3,-1.1,-0.6
C=CCn1c2ccccc2c2nnc(SCCCn3c(=O)[nH]c4ccccc43)nc21,0.8,.,21.5,47.6*,.,10.4
COCCCNC(=O)CS(=O)Cc1nc(-c2cccc(OC)c2)oc1C (configuration not stated),8.9*,0.3,-5.9,11.5,-0.6,-1.3
COc1ccc(-c2nc(CS(=O)CC(=O)N3CCCC3)c(C)o2)cc1 (configuration not stated),0.4,-14.5,9.5,-3.4,0.3,100.9*
COc1ccc(CN(C(=O)CSc2nnc(-c3ccc(F)cc3)o2)c2ccc(F)cc2)cc1,0.3,11.4,-2.0,0.1,0.2,1.6
SMILES,5HT1E ag,S1P1 ag pot,HTR1E antagonist,5-HT1A blocker,S1P3 agonist,5HT1a ag
CC1(C)CC(=O)C(/C=N/n2cnc3ccccc3c2=O)=C(O)C1,-0.6,12.1,4.2,4.0,-0.4,-1.3
CCN(CC)CCOC(=O)c1cccc(Br)c1,11.1*,17.8,0.8,13.5,-0.8,0.1
CC1CCN(C(=O)CN2C(=O)c3ccccc3S2(=O)=O)CC1,-0.6,-12.4,-7.3,0.5,-0.6,37.9*
O=C(Nc1ccc(N2CCCCC2)c(Cl)c1)c1ncn[nH]1,0.6,127.3*,-5.0,-60.3,0.3,-5.2
CC1(C)Cn2c(nnc2-c2cccc(O)c2)S1,-1.8,10.5,-10.2,23.1,0.3,1.9
COCc1cc(CN2CCCC2)c(O)c2ncccc12,2.3,-18.2,16.1,5.4,-1.1,-0.2
Cc1nnc(SC(=O)N2c3ccccc3Sc3ccccc32)s1,0.1,115.1*,24.1,74.1*,-0.5,-1.4
Cc1cc(C(=O)CSc2nnc(C3COc4ccccc4O3)n2C)c(C)n1-c1ccc(F)cc1 (configuration not stated),0.0,28.8,29.6*,27.5,3.9,-3.4
Nc1nc2ccccc2nc1N,-0.4,-19.9,-6.2,3.4,-2.1,-1.8
CC(=O)c1ccc(NC(=O)N2CCN(c3cccc(Cl)c3)CC2)cc1,2.9,64.7*,24.2,32.8,-1.6,-1.2
CN(C)S(=O)(=O)c1ccc(NC(=O)c2cc3ccccc3o2)cc1,-0.3,13.9,20.4,-8.2,-1.8,20.7*
Cc1cnc(C(=O)Nc2cccc3cccnc23)cn1,-0.5,-6.3,-0.2,-4.7,-0.2,2.9
CC(=O)Nc1ccc(S(=O)(=O)N2CCSC2C(=O)O)cc1 (configuration not stated),-1.2,.,-2.5,7.8,.,-3.4
COC(=O)c1cc2ccsc2n1CC(=O)Nc1cc(Cl)ccc1OC,-1.1,30.6,6.8,52.5*,-1.3,-2.2
CCOC(=O)c1cccc2c1-c1ccccc1/C2=N/O,0.2,62.0*,21.1,30.4,-1.4,-1.9
COc1ccc(C(=O)N2CCc3cc(OC)c(OC)cc3C2)cc1OC,0.2,-6.4,10.5,3.2,-0.1,-1.4
COc1ccc(-n2nnnc2Sc2ccc(S(=O)(=O)N3CCOCC3)cn2)cc1,-0.3,1.6,-5.9,-7.9,-1.0,-2.1
CCc1c(C)sc(NC(=O)c2cc(C)on2)c1C#N,0.2,-0.8,-2.8,0.0,0.0,-1.7
Cc1nnc(SCC(=O)N2c3ccccc3Sc3ccccc32)n1N,0.0,-4.7,-7.0,4.0,2.5,-2.8
CC(C)Cn1c(=O)c(C(=O)Nc2ccccc2S(N)(=O)=O)c(O)c2ccccc21,0.4,119.7*,-3.1,-26.1,-1.6,-2.0
